Source: the RNAGym collection of RNA variant scans (doi:10.1126/science.aae0568)
Fewer inactive variants are shown than the library holds.

B1: tRNA (parent)
chain: GUUCCGUUGGCGUAAUGGUAACGCGUCUCCCUCCUAAGGAGAAGACUGCGGGUUCGAGUCCCGUACGGAACG

Variants of: B1
Experiment: yeast fitness relative to wild type (ratio to wild type); higher = fitter; tRNA-Arg(CCU), competitive growth, 37 C, YPD
Summary of the method: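 The tRNA-Arg(CCU) gene variants were made by chemical synthesis with a 3% per-site mutation rate at 69 sites and inserted at the native genomic locus of Saccharomyces cerevisiae. After pooling, the strains were competed in YPD at 37°C for 24 hours in six parallel replicates. Gene amplicons from the start population and each end population were read by 100-nucleotide paired-end sequencing, and Darwinian fitness relative to wild type was taken from genotype frequency changes. Genotypes needed ≥ 100 starting reads, and estimates < 0.5 were set to 0.5.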

Going from C22U C33G C55G to C22U C33G C60U C62G, the yeast fitness rises from 0.537 to 0.594.

C22U C33G G41C and C22U C33G G41C G56C G58A G63C A65U cannot be ordered by yeast fitness: at most 0.5 for the first, at most 0.5 for the second.

Going from C22U C33G G58A C66U to C22U C33U A42U A69C, the yeast fitness rises from 0.595 to 0.629.

C22U C33U A42U G52C A57C A65C and C22U C33U A43U G52A cannot be ordered by yeast fitness: at most 0.5 for the first, at most 0.5 for the second.

Compared with C22U C33U A69C, C22U C33U C34A G38C is lower in yeast fitness: 0.522 for the first, at most 0.5 for the second.

Compared with C22U C33U G52A C66U, C22U C34G is higher in yeast fitness: at most 0.5 for the first, 0.597 for the second.

C22U C34G A36U U47C A65C and C22U C34G A40C C46G cannot be ordered by yeast fitness: at most 0.5 for the first, at most 0.5 for the second.

C22U C34G G39A and C22U C34G G39A C49U cannot be ordered by yeast fitness: at most 0.5 for the first, at most 0.5 for the second.

C22U C34G G48C and C22U C34U A36U U53C cannot be ordered by yeast fitness: at most 0.5 for the first, at most 0.5 for the second.

First: C22U C34U C55U
Second: C22U C34U C60G A69G
The yeast fitness of the first is higher: 0.586 for the first, 0.58 for the second.

Compared with C22U C46A, C22U C46A C61U is lower in yeast fitness: 0.975 for the first, at most 0.5 for the second.

Going from C22U C46A C66U to C22U C46G, the yeast fitness rises from at most 0.5 to 0.835.

First: C22U C46G C49A G56A C60A A70C
Second: C22U C46G C49A U54C G56A C60A A70C
The yeast fitness of the first is higher: 0.534 for the first, at most 0.5 for the second.

C22U C46G C49G A57G and C22U C46G C55A cannot be ordered by yeast fitness: at most 0.5 for the first, at most 0.5 for the second.

Compared with C22U C46U, C22U C46U G51C is lower in yeast fitness: 0.995 for the first, at most 0.5 for the second.

Compared with C22U C49A, C22U C49A A69G is lower in yeast fitness: 0.682 for the first, at most 0.5 for the second.

First: C22U C49G U53A A65G
Second: C22U C49G U53A G63C
The yeast fitness of the first is lower: at most 0.5 for the first, 0.609 for the second.

Compared with C22U C49U G58A, C22U C49U U64A A70U is lower in yeast fitness: 0.621 for the first, at most 0.5 for the second.

Compared with C22U C55A A65G C66U, C22U C55G A70C is lower in yeast fitness: 0.585 for the first, 0.558 for the second.

C22U C55G C62A and C22U C60G A70G cannot be ordered by yeast fitness: at most 0.5 for the first, at most 0.5 for the second.

Compared with C22U C60U C61A G63C A65U, C22U C60U G67A is higher in yeast fitness: at most 0.5 for the first, 0.643 for the second.

First: C22U C61A
Second: C22U C61A C62U
The yeast fitness of the first is higher: 0.612 for the first, 0.586 for the second.

Compared with C22U C61G, C22U C61G A69G is lower in yeast fitness: 0.586 for the first, 0.574 for the second.

Compared with C22U C62A, C22U C62G is lower in yeast fitness: 0.856 for the first, 0.778 for the second.

Going from C22U C62U to C22U C66A, the yeast fitness falls from 0.867 to 0.716.

Compared with C22U C66U, C22U C66U A69U is lower in yeast fitness: 0.762 for the first, 0.6 for the second.

Compared with C22U G23A, C22U G23A C46U is lower in yeast fitness: 0.591 for the first, at most 0.5 for the second.

Compared with C22U G23A C61A, C22U G23A C66G G67A is lower in yeast fitness: 0.58 for the first, at most 0.5 for the second.

Compared with C22U G23C, C22U G23C C24A C49U C62U A69C is lower in yeast fitness: 0.722 for the first, 0.683 for the second.

Compared with C22U G23C C55U C60G A70C, C22U G23C U26C C30A is higher in yeast fitness: at most 0.5 for the first, 0.507 for the second.

C22U G25A A36G G51A C66U and C22U G25A A42C C49G U59A A65U cannot be ordered by yeast fitness: at most 0.5 for the first, at most 0.5 for the second.

C22U G25A A43G U54A C62U and C22U G25A C33U A42C cannot be ordered by yeast fitness: at most 0.5 for the first, at most 0.5 for the second.

Going from C22U G25A G41A C46A A69C to C22U G25A G41C U54G C61U, the yeast fitness falls from 0.599 to at most 0.5.

Going from C22U G25A G48C A57G to C22U G38A A40C, the yeast fitness rises from at most 0.5 to 0.541.

C22U G38A C55U G68C and C22U G38A G67C cannot be ordered by yeast fitness: at most 0.5 for the first, at most 0.5 for the second.

First: C22U G38C
Second: C22U G38C G41C A65G
The yeast fitness of the first is higher: 0.747 for the first, at most 0.5 for the second.

Going from C22U G39A to C22U G39C, the yeast fitness rises from 0.693 to 0.731.

Compared with C22U G39C C62U, C22U G41A is higher in yeast fitness: 0.51 for the first, 0.706 for the second.

C22U G41A A65C and C22U G41A A69C cannot be ordered by yeast fitness: at most 0.5 for the first, at most 0.5 for the second.

First: C22U G41A G50A C55G
Second: C22U G44A
The yeast fitness of the first is lower: at most 0.5 for the first, 0.865 for the second.

Compared with C22U G44C A70U, C22U G44C G63A is lower in yeast fitness: 0.711 for the first, at most 0.5 for the second.

Compared with C22U G48A, C22U G48A C55A G58C is lower in yeast fitness: 0.89 for the first, at most 0.5 for the second.

Going from C22U G48A G56A C60U to C22U G48A U54C, the yeast fitness rises from at most 0.5 to 0.601.

Going from C22U G48C G67C to C22U G50A, the yeast fitness rises from at most 0.5 to 0.875.

Going from C22U G50A G56A to C22U G50C, the yeast fitness rises from 0.793 to 0.818.

Compared with C22U G50U, C22U G51C A65U is lower in yeast fitness: 0.669 for the first, at most 0.5 for the second.

First: C22U G51C C61G
Second: C22U G51C G67A
The yeast fitness of the first is lower: 0.556 for the first, 0.604 for the second.

Going from C22U G52A to C22U G52A C55A, the yeast fitness falls from 0.675 to 0.579.

First: C22U G52A C55A C66U
Second: C22U G52A C60G
The yeast fitness of the first is higher: 0.526 for the first, 0.503 for the second.

Going from C22U G52C C55U A65U to C22U G56A, the yeast fitness rises from at most 0.5 to 0.734.

First: C22U G56C A57C C61G
Second: C22U G56C C60A C62G
The yeast fitness of the first is lower: at most 0.5 for the first, 0.523 for the second.

Compared with C22U G58A, C22U G58C is lower in yeast fitness: 0.926 for the first, 0.883 for the second.

C22U G58C C61A and C22U G58C C62G G63C cannot be ordered by yeast fitness: at most 0.5 for the first, at most 0.5 for the second.

Compared with C22U G63A A70C, C22U G63C is higher in yeast fitness: 0.508 for the first, 0.67 for the second.

Going from C22U G63C G68U to C22U G67A, the yeast fitness rises from at most 0.5 to 0.78.

First: C22U G67U
Second: C22U G68U
The yeast fitness of the first is lower: 0.808 for the first, 0.845 for the second.

C22U U26A A40G G67C and C22U U26A C29U A43C G52C U53A cannot be ordered by yeast fitness: at most 0.5 for the first, at most 0.5 for the second.

First: C22U U26A C29U G52C
Second: C22U U26A C49U A65U
The yeast fitness of the first is higher: 0.624 for the first, at most 0.5 for the second.

C22U U26C A37C G41C and C22U U26C G63U cannot be ordered by yeast fitness: at most 0.5 for the first, at most 0.5 for the second.

Compared with C22U U26G U35A A45G G50A, C22U U28A A37U C61U is lower in yeast fitness: 0.648 for the first, 0.552 for the second.

Going from C22U U28A C34G G38A G51A to C22U U28C, the yeast fitness rises from at most 0.5 to 0.736.

C22U U28C C29G C33A and C22U U28C C29G C33A C60A A70C cannot be ordered by yeast fitness: at most 0.5 for the first, at most 0.5 for the second.

C22U U28C C61A C62U and C22U U28G A45G cannot be ordered by yeast fitness: at most 0.5 for the first, at most 0.5 for the second.

First: C22U U32A
Second: C22U U32A C34U C66U
The yeast fitness of the first is higher: 0.733 for the first, at most 0.5 for the second.

Compared with C22U U32C A65C, C22U U32C C33G C55G is lower in yeast fitness: 0.701 for the first, at most 0.5 for the second.

First: C22U U32C C46G U53G G68C
Second: C22U U32C C46U U54G
The yeast fitness of the first is lower: 0.544 for the first, 0.593 for the second.

Compared with C22U U32C C46U U54G A70U, C22U U32C C55A is lower in yeast fitness: 0.655 for the first, at most 0.5 for the second.

First: C22U U32G C34U A40G A42G C66U
Second: C22U U32G C34U A40G A70U
The yeast fitness of the first is lower: 0.561 for the first, 0.563 for the second.

Compared with C22U U32G C34U A40G C49U C66U, C22U U32G C34U A40G C66U is higher in yeast fitness: 0.552 for the first, 0.647 for the second.

C22U U35A C66U and C22U U35A G52A cannot be ordered by yeast fitness: at most 0.5 for the first, at most 0.5 for the second.

Going from C22U U35C to C22U U35C A37U G50C C66U, the yeast fitness falls from 0.731 to 0.569.

Compared with C22U U35C A69C, C22U U35C C49U is lower in yeast fitness: 0.565 for the first, at most 0.5 for the second.

Compared with C22U U35C C49U C66U, C22U U35C C49U U53A is lower in yeast fitness: 0.586 for the first, at most 0.5 for the second.

Going from C22U U47A to C22U U47A C60U G67C A69U, the yeast fitness falls from 0.77 to at most 0.5.

Going from C22U U47C to C22U U47C C62U, the yeast fitness falls from 0.857 to 0.667.

First: C22U U47C G51C
Second: C22U U47C G51C C66U
The yeast fitness of the first is higher: 0.54 for the first, at most 0.5 for the second.

C22U U47C G52A and C22U U47G U59A cannot be ordered by yeast fitness: at most 0.5 for the first, at most 0.5 for the second.

Going from C22U U54A C55U G63A to C22U U54C C55A A65G C66U, the yeast fitness falls from 0.54 to at most 0.5.

Going from C22U U54G A65G G68U A70C to C22U U59A, the yeast fitness rises from at most 0.5 to 0.705.

Going from C22U U64C to G23A A36G, the yeast fitness falls from 0.977 to 0.668.

First: G23A A36G A69C
Second: G23A A36G C55G
The yeast fitness of the first is higher: 0.708 for the first, 0.578 for the second.

Going from G23A A36U G39C to G23A A36U G39C G50A, the yeast fitness falls from 0.518 to at most 0.5.

First: G23A A37C C49U C62U A70G
Second: G23A A37G
The yeast fitness of the first is lower: at most 0.5 for the first, 0.57 for the second.

In the case of G23A A37G G68A, the yeast fitness is reported as 0.682.
